Test system: MS2 coat protein
Assay: apparent Kd, MS2 coat protein; higher = weaker binding; RNA-MaP array; FMN 200 µM where present
Summary of the method: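 Designs were transcribed by stalled E. coli RNA polymerase on Illumina sequencing-chip clusters. They were titrated with SNAP-549-labelled MS2 coat protein from 0.7 or 1.5 nM, doubling to 3 µM, without and then with constant ligand. Buffer: 100 mM Tris-HCl pH 7.5, 80 mM KCl, 4 mM MgCl2, BSA, DTT, yeast tRNA, Tween-20. Green signal was normalised to red-channel RNA signal and control-cluster median Fmax. Apparent Kd is the median of filtered per-cluster binding-curve fits.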

[1] = designed as: ON switch for flavin mononucleotide, no ligand
[2] = ligand present: flavin mononucleotide, designed as: ON switch for flavin mononucleotide
[3] = designed as: OFF switch for flavin mononucleotide, no ligand
[4] = ligand present: flavin mononucleotide, designed as: OFF switch for flavin mononucleotide

Row | Sequence | apparent Kd [1] [µM] | apparent Kd [2] [µM] | apparent Kd [3] [µM] | apparent Kd [4] [µM]
1 | GGUACCUUCACAGGAUAUGCUAUGGUUUCCGUAGCAGAAGGGUGAUACAUGAGGAUCACCCAUGUGGUGCCAGGGCGUGAGCCC | 0.387 | 0.293 | – | –
2 | CUUUUAUAAUAGAAGGUAGACUUCAUGAGGAUCACCCAUGUGUUGGUACUAAGGAUAUGUAGUAACAUGAGGAUCACCCAUGUU | 0.0226 | 0.0222 | – | –
3 | UUAUGUGGCGUAGGAUAUCAUUAGAUUUGUAAUUUAAUUGUAAUUUCCAUAUGAGAAGGACGUACACAUGAGGAUCACCCAUGU | – | – | 0.0901 | 0.0324
4 | CAUUAAUUCAUUAUAUUAAUUUUACAGGAUAUGUAACAUGAGGAUCACCCAUGUAUUCUAGGUUAACAGAAGGGUAUUACUUGU | – | – | 0.0286 | 0.0229
5 | AUAAAGUCAGGAUAUGUAAAAAUAACGAAAGUUAUAAAUAAACAGAAGGGACAUGAGGAUCACCCAUGUAAAAU | – | – | 0.0323 | 0.0396
6 | CCUUCACAUGAGGAUCACCCAUGUGAGGAUAUCCUGCGAGGAUCAAAAGAUCCUCGUGGGAGAAGGCACAUGGA | – | – | 0.11 | 0.18
7 | GAGAAGUCAGGAUAUGCUGCUCGUCACUUGCGUGAUGAGUAGCAGAAGGGACAUGAGGAUCACCCAUGUAAAGC | – | – | 0.0473 | 0.0536
8 | ACUGACAUGAGGAUCACCCAUGUCUUGGAUAGGCCAAAUUCACAGGAUAUGCAUGAGGAAAGAGUGCAGAAGGGUGAUGCAAUG | 0.0437 | 0.0239 | – | –
9 | ACUAGAUGAGGAUAUGCAUGUUUUCGUGUUCUUCUAGAUUAACAUGAGGAUCACCCAUGUAGAAGGCGUCAUAU | – | – | 0.0484 | 0.134
10 | CUAUUGGUAACAGGAUAUAUGAGUCCUACAUGAGGAUCACCCAUGUAGGUGGUCAAACGUGAUUAGUAGAAGGGUUACCAAUAG | 0.0122 | 0.00618 | – | –
11 | GCUUGUGAAGGAUAUACUGGCGGCGUGCGCUCGGCGCGCGCACAUGAGGAUCACCCAUGUAGAAGGUCAGGCGU | – | – | 0.0138 | 0.0125
12 | CUCUUGUAAGGAUAUCACCACACAAAAAAAAAAAAGUGUGGUGAGAAGGUACAUGAGGAUCACCCAUGUACUAA | – | – | 0.023 | 0.0225
13 | UCCGCGCGCGUAGGAUAUACAUGAGGAUCACCCAUGUACCCAGAUGGCUUCCUGAAUCUUGCAAUGUAGAAGGACGCCCGUGGG | – | – | 0.0379 | 0.0425
14 | CGAUAUAUGAAGGGCGAAAGCCCACAUGAGGAUCACCCAUGUAGAAGGCGGGCCGCAACGCGGCCCGAGGAUAUAUAAUAUACA | – | – | – | 0.00915
15 | UUGGACGGCGUAGGAUAUGUAGGAUAUUCCUACAUGAGGAUCACCCAUGUUGACAUGGAAGAAGGACAGAAGGACGAUGUCCAU | 0.303 | 0.00494 | – | –
16 | UACUCGUGUGAGAAGGGACGUAUCUCCAUGAGGGCAGGGCUAUUAGAGAAGUCAGGAUAUCACAUGAGGAUCACCCAUGUGACG | – | – | 0.00826 | 0.0108
17 | GGUUGGCGAGGAUAUACAUGAGGAUCACCCAUGUGGUCCUAAAAAAAAAUAAACCUUUGUAGAAGGCGCGGGUC | – | – | 0.258 | 0.29
18 | GUUUAGUGAGGAUAUGUGGCUUCGAUCGAGCGCGGUCUGCUACAGAAGGCACAUGAGGAUCACCCAUGUUUCUC | – | – | 0.118 | 0.424
19 | AUAACGUCAGGAUAUUUCCAGAGGGUCAUAGGACCCAUUGGAAAGAAGGGACAUGAGGAUCACCCAUGUCGGUG | – | – | 0.136 | 0.391
20 | UUGUUACAUGAGGAUCACCCAUGUUGUUGUAGAUAAGGAUAUAUAGGAACGAGAGAAAUAAUAGAAGGUAUUAGAC | 0.0317 | 0.0272 | – | –
21 | UCGGCGCGAGGAUAUGCGGUUUGUGCUUUGGGCCCUGGCGUACAUGAGGAUCACCCAUGUAGAAGGCGCGCCGC | – | – | 0.0195 | 0.0196
22 | AAACAUGUCCGAGGAUAUCUGAGAUCAUUUUCAAGAGAAGGCGGACAUGAGGAUCACCCAUGUCUCUCCUCAUCAACUCUAAAU | – | – | 0.00599 | 0.0369
23 | ACUGACAUGAGGAUCACCCAUGUCUUGGAUAGGCCAAAUUCACAGGAUAUGCAUGAGGACAGCGUGCAGAAGGGUGAUGCAAUG | 0.0546 | 0.0255 | – | –
24 | AUAUAUAAUAAGAAGGUGCCAGCGAGAGCUGCACAUGAGGAUCACCCAUGUUGUCGGUGACGACGCAAGGAUAUUAUUAUAUAU | 0.0568 | 0.0185 | – | –
25 | GUCAGCUCGUGAGGAUAUACAACACUGCUUCGGCAGUGUAUUUAGAUCACAUGAGGAUCACCCAUGUAGAAGGCACGAGCUGAU | – | – | 0.0156 | 0.363
26 | UGUCGGAGCAGAGGAUAUUACAUGAGGAUCACCCAUGUAUGAACCAAUAGCUGGAAACAGCAAAGUAAGAAGGCUGCUCCGACA | – | – | 0.00628 | 0.0794
27 | UUAUUAUGUGUAGGAUAUGCAUAUUAUUAUUAUGCAGAAGGACAUGAGGAUCACCCAUGUAUAUUAUUAAUAUAUAUUAUAUAU | – | – | 0.0139 | 0.0157
28 | AUCGUGUGAGGAUAUCGAUGUUGGACGUCUAGGUCUGAGCGCGAGAAGGCACAUGAGGAUCACCCAUGUAAUGG | – | – | 0.272 | 0.35

Row | Sequence | apparent Kd [1] [µM] | apparent Kd [2] [µM] | apparent Kd [3] [µM] | apparent Kd [4] [µM]
29 | GUCAGCUCGUGAGGAUAUACAUCACUGCUUCGGCAGUGUAUUAAGAUUACAUGAGGAUCACCCAUGUAGAAGGCACGAGCUGAU | – | – | 0.0174 | 0.0239
30 | UCUCACUCAGGAUAUGAUGCGCAUGACAUGAGGAUCACCCAUGUGUGCAUGCCCUUUGCUUCAGAAGGGAGUGAGA | – | – | 0.019 | 0.0216
31 | GCUAUAGCGGAGGAUAUCCCGAAAAGAAGUUUAGGAGAAGGCCGCACAUGAGGAUCACCCAUGUGAGUCCGCAA | – | – | 0.0227 | 0.119
32 | UCCUUCUGUUGAGGAUAUGUAAGACAGCGGCUGCUAUUGCGGCACGCUGAUACAGAAGGCAACAUGAGGAUCACCCAUGUUCAA | – | – | 0.0264 | 0.205
33 | GUCAGCUCGUGAGGAUAUACAUCACUGCGAAAGCAGUGUAUUAAGAUCACAUGAGGAUCACCCAUGUAGAAGGCACGAGCUGAU | – | – | 0.0437 | 0.626
34 | UACCUACAUGAGGAUCACCCAUGUCAGGAUAUGUGCUGAGACGACAUCGACUUUCAGCGUAGAAGGGACCAGGG | – | – | 0.0244 | 0.0465
35 | AUAUCUUGUCGAGGAUAUGUUGUAUUGAUCUGAAAACAUGAGGAUCACCCAUGUAUACGGUGGGAACAGAAGGUGAAUGUAGAA | – | – | 0.574 | 0.715
36 | GUCAGCUCGUGAGGAUAUACAACACUGCUUCGGCAGUGUAUUAACAUCACAUGAGGAUCACCCAUGUAGAAGGCACGAGCUGAU | – | – | 0.00499 | 0.00745
37 | GGAAAUUAGCAAGGAUAUCGGCUCACUAUUACUUUAUGCCCUAGGACAUGAGGAUCACCCAUGUACGAGAAGGUGCUAACUACA | – | – | 0.0285 | 0.0311
38 | CAGGUAGACUGAGGAUAUACAAAAGACCUAGUCUAUCUAGGUCACAUCACAUGAGGAUCACCCAUGUAGAAGGCAGUCUGCCUG | – | – | 0.0162 | 0.0271
39 | UCCACUACUGAGAAGGGAUACAUAUGGUUCUAGUCAGGAUAUCGAUACAGUGCAGCAUGAGGACAUGAGGAUCACCCAUGUAUU | 0.0546 | 0.0362 | – | –
40 | GUAGCAUACCGAGGAUAUUCAGGGCAUAAAUAAACAUGAGGAUCACCCAUGUGGCGAAAGCCUAGGGAGAAGGCGGAAUGCUAC | 0.0185 | 0.0153 | – | –
41 | AAAUGGGCGUAGGAUAUGAGAUGGUCUAGCAGCUCAGAAGGACGCACAUGAGGAUCACCCAUGUGAUCGGACUA | – | – | – | 0.224
42 | UAAGUUGAGGAGAAGGGAGCACAUGAGGAUCACCCAUGUGGUUCUUUGUGCUCAGGAUAUCCAUGGAGCUCCGUCGAGUUCCAG | – | – | 0.0567 | 0.0166
43 | GUUCUUCCUGUGAGGAUAUCCAUGUGUCGGUUUGUGGAGAAGGUACAUGAGGAUCACCCAUGUCACCCGCGUUA | – | – | 0.0147 | 0.0177
44 | CUUAGGUGUACAUGAGGAUCACCCAUGUCCCUGGUCAUUAGACAGGAUAUAUGGGCGGUCGCUGCAUAGAAGGGUUAAAUGGGA | 0.764 | 0.591 | – | –
45 | AUAGCUCCCUAGAAGGGCCAACCAGUAUUCCAUCAGGUAUUUGCGGUAGGUAGGAUAUGGGACAUGAGGAUCACCCAUGUGUAG | 0.0358 | 0.0258 | – | –
46 | UUUUAACAUGAGGAUCACCCAUGUGAGGAUAUCGAAAUUUAUAUUAAUAUUUUUAAUUCGAGAAGGCACAUUUU | – | – | 0.116 | 0.118
47 | UCUCGUGUUCAGAAGGGCAAUCAACGAACAUGAGGAUCACCCAUGUUCUGCAGGAUAUGAACGGGUGGGAGCCCUGCGAAGGGA | 0.167 | 0.0255 | – | –
48 | GGAUAGGACAGAGGAUAUACGUGCUAGAGAUACUAGCAAAAUUUCCUCACAUGAGGAUCACCCAUGUAGAAGGAUGUCCUAUCG | – | – | 0.0053 | 0.00761
49 | GACUGAAUACAGAAGGUGUUUGACAUGAGGAUCACCCAUGUGUUAUUCAGAUUCAUAGAAUAUAACAAGGAUAUGUAUAUAUCA | 0.228 | 0.0616 | – | –
50 | GUAAUUAUAUAGGAUAUCGAUUUUAUUAUUUAACGAGAAGGAUGAACAUGAGGAUCACCCAUGUGGUAUCAUGG | – | – | 0.164 | 0.177
51 | GGUUGGCAGCUAGGAUAUGGGCGGUCACAUGAGGAUCACCCAUGUCAACAUCAAAACCAGAUUAACCAGAAGGAGCUGCGGGUU | 0.0148 | 0.0877 | – | –
52 | CCCGCCCGUCGAGGAUAUAUUAUAUGACAACAAACACAUACAUGAGGAUCACCCAUGUCCCAUGUAUAGAAGGCGACCUGCGUC | 0.0748 | 0.0983 | – | –
53 | CACCGUUAGCGAGGAUAUCGUACAUGAGGAUCACCCAUGUAAUAAAUGAGAAUUUCGGAUGUAUGCGAGAAGGCGCGAAUCGGC | – | – | 0.0529 | 0.0406
54 | GUCAGCUCGUGAGGAUAUACAACACUGCUUCGGCAGUGUAUUAAGAUCACAUGAGGAUCACCCAUGUAGAAGGUACGAGCUGAU | – | – | 0.00856 | 0.0829
55 | UUAUACAUUCGAGGAUAUCGGUGAGAAAUCUUUCGAGAAGGCGAUUCAUGAUUUAUUAUCCUGGACAUGAGGAUCACCCAUGUA | 0.0798 | 0.0609 | – | –

Source: the EternaBench riboswitch data
